Experimental data collected from several papers.
Lines come from different studies, so protocols differ.
Target: STE20/SPS1-related proline-alanine-rich protein kinase (STK39, Homo sapiens, UniProt Q9UEW8)

SMILES | test | conditions | quantity | value
O=c1[nH]c2ccccc2n1C1CCN(Cc2ccc(-c3[nH]c4cc5ncnc5cc4nc3-c3ccccc3)cc2)CC1 | cell-free assay | 0.5 µM | remaining signal | 98.2%
Cc1nn(C)cc1-c1nc2c(N3CCN(Cc4ccc(Cl)cc4)CC3)c(Cl)cnc2[nH]1 | binding, competition with immobilised ligand | 1 µM | remaining binding | 100%
CC(C)(C)c1cc(C=C(C#N)C#N)cc(Br)c1O | enzyme activity, inhibitor | 0.5 µM | remaining activity | 87.6%
Nc1ncc(-c2nc(N3CCOCC3)nc(N3CCOCC3)n2)c(C(F)F)n1 | binding, competition with immobilised ligand | 10 µM | remaining binding | 70%
Cn1cncc1[C@](O)(COc1ccc(C#N)cc1-c1ccc(OC(F)(F)F)cc1)c1ccc(C#N)cc1 | cell-free assay, competition with immobilised ligand | 1 µM | remaining binding | 50%
COc1ncccc1-c1cnn2ccc(N3CCN(C(=O)OC(C)C)CC3)nc12 | binding, competition with immobilised ligand | 1 µM | remaining binding | 88%
COc1cc(Nc2ncc(F)c(Nc3ccc4c(n3)NC(=O)C(C)(C)O4)n2)cc(OC)c1OC | binding | 10 µM | inhibition | 65%
N#CC1(c2ccccn2)CCN(Cc2cc(C(=O)O)c(=O)n3ccccc23)CC1 | cell-free assay, competition with immobilised ligand | 1 µM | remaining binding | 56%
